# Apaf1 inhib – inhibitors of human Apaf-1 apoptosome | O14727 | reconstituted apoptosome caspase-3 activity, DEVD-Rh110 fluorescence | inhibition, % at 20 µM | 330,000 tested, 0.71% active; active means inhibition of at least 40% at 20 µM
#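 Assay system – apoptosome proteins · Medium – Hepes buffer, pH 7.5 · Also added – cytochrome c with DEVD-Rh110 · Timing – 30 min compound preincubation, 50 min activation, room temperature · Detection – Rh110 fluorescence, excitation 480 nm, emission 540 nm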
# GSTO1 inh – blocks human GSTO1 in RBBP9 counter-screen; P78417; 300,000 tested, 1.1% active; AID 1974; inhibition, % at 5.96 µM; recombinant GSTO1, activity-based probe fluorescence polarization;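 active means inhibition above the campaign mean inhibition plus 3 SD, cut at about 35% in these data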
# CTSL1 counter – cathepsin L1 inhibition, PFM18AAP counter-screen; recombinant F. hepatica cathepsin L1, Z-Leu-Arg-MCA fluorescence; inhibition, % at 5.96 µM; 300,000 tested, 0.49% active; AID 1906;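 active means inhibition above the mean of all tested compounds plus 3 SD, set per screening campaign, cut at about 17% in these data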
# TDP2 absorb – blocks human TDP2 phosphodiesterase activity; 370,000 tested, 0.34% active; recombinant TDP2, T5PNP hydrolysis, p-nitrophenol absorbance 415 nm; inhibition, % at 12.8 µM; O95551;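 active means inhibition above the mean of all tested compounds plus 3 SD, set per campaign, cut at about 25% in these data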
#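 Assay system: Recombinant human TDP2 | Quantity: 120 nM TDP2 per well | Incubation: 2 h at 37 °C | Signal: Epi absorbance | Evaluation: Percent inhibition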
# PAD4 inh – PAD4 (human) enzyme inhibition | Q9UM07 | recombinant PAD4, RCA probe fluorescence polarization | inhibition, % at 6.36 µM | 330,000 tested, 0.41% active;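 active means percent inhibition above a cutoff equal to the mean of all tested compounds plus 3 SD, cut at about 15% in these data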
# Hits are given with their value; 0 = inactive; - = no result shown; ! = not confirmed by another sample. The list is not random: actives were taken first. Their share in the collection is about 1.8%.
SMILES,Apaf1 inhib,GSTO1 inh,CTSL1 counter,TDP2 absorb,PAD4 inh
CCOc1cc(/C=N/NC(N)=O)cc(Br)c1OCc1ccccc1F,0,0,0,0,0
c1ccc(Cc2cnc(N3CCN(Cc4cccc(-c5ccsc5)n4)CC3)nc2)cc1,-,-,-,0,-
O=C(c1cccc(Cl)c1)N1CCN(C2CCCCC2)CC1,0,0,25,0,0
O=C(CSc1ccc2nnc(-c3ccccn3)n2n1)Nc1ccc(F)cc1,0,0,50.4,0,0
C[C@@H]1CCN(C2CC2)S(=O)(=O)c2ccc(N3CC[C@@H](O)C3)cc2O1,-,-,-,0,-
O=c1cc(CSc2nc(NCc3ccccc3)c3ccccc3n2)nc2ccc(Cl)cn12,0,42,0,0,0
Cc1ccc(N2C(=O)C(Cl)=C(N3CCN(C)CC3)C2=O)c(C)c1,0,0,27,0,0
C=CCO[C@H]1CN(C(=O)OC)[C@@H]2C[C@H]1Oc1ccccc12,-,-,-,0,-
COCCNC(=O)c1ccc2c(c1)S(=O)(=O)c1cc(Cl)ccc1C2=O,0,-,-,0,0
Cc1cc(NS(=O)(=O)c2ccc(NC(=O)CSc3nnc(-c4ccncc4)n3-c3ccccc3)cc2)nc(C)n1,-,-,-,0,-
O=C1N2Cc3ccccc3C2CS(=O)(=O)N1C1CCCC1 (stereo not given),-,-,-,0,-
O=C(NCc1cccs1)C1C2C=CC3(CN(Cc4ccccc4)C(=O)C13)O2 (stereo not given),-,-,-,0,-
Cc1c(NC(=O)CSCc2ccc(Cl)cc2Cl)cccc1C(=O)O,0,0,18.9,0,0
CN1CCN(CC(=O)N2N=C(c3cccs3)CC2c2ccco2)CC1 (stereo not given),0,0,0,0,0
CCOC(=O)N1CCC(NC(=O)c2ccc3c(c2)sc2nc(-c4ccc(OC)cc4)cn23)CC1,43.7,0,0,-,0
COC(=O)C1=C(C)N(Cc2ccccc2C(F)(F)F)C(=NCc2ccccc2)NC1c1ccc(Cl)cc1 (stereo not given),-,-,-,0,-
Cc1ccc(C(=O)/C=C/c2ccc(-c3ccccc3[N+](=O)[O-])o2)cc1,0,0,0,0,0
CCCCCC(=O)Nc1ccc(-c2nnc3n2CCCCC3)cc1,0,0,0,0,0
O=C1C(Cl)=C(N2CCCCCC2)C(=O)N1c1ccccc1,0,0,19,0,0
C[C@@H]1Cc2c(O)c(O)cc(O)c2C(=O)O1,0,0,0,-,0
CC(C)C[C@H](N)c1nnc(SCC(=O)Nc2ccc(Br)cc2)o1,0,0,90.5,0,0
O=C(O)/C=C/C(=O)N1N=C(c2ccco2)CC1c1ccco1 (stereo not given),0,0,35,0,0
CCOC(=O)C1=C(C)OC(N)=C(C#N)C1c1c(C)nn(-c2ccc(C)cc2)c1Cl (stereo not given),0,-,-,-,-
O=C(Nc1ccc2c(c1)OCO2)[C@@H]1[C@@H]2C(=O)N(C3CCCCC3)C(=O)[C@@H]2C2c3ccccc3C=CN21 (stereo not given in full),42,0,0,0,0
CCOC(=O)C1=C(CSc2nc(C)cc(C)c2C#N)OC(N)=C(C#N)C1c1cccs1 (stereo not given),0,0,22,-,0
SMILES,Apaf1 inhib,GSTO1 inh,CTSL1 counter,TDP2 absorb,PAD4 inh
Cc1ccc(NC(=O)CCl)cc1S(=O)(=O)N1CCCCCC1,0,76,58,0,0
COc1ccc(-c2cc(C(=O)NN=Cc3ccccc3F)[nH]n2)cc1,-,-,-,0,-
N#CC1=C(S)N(c2ccccc2)C(c2ccc(-c3ccc(Cl)c(Cl)c3)o2)NC1=O (stereo not given),0,0,0,26,0
O=C(/C=C/c1ccc(-c2ccccc2)o1)c1ccccc1,0,0,64,0,0
C#CCOCCOCCOCCNc1nc(N2CCOCC2)nc(N2CCN(C(=O)CCCCCCCCCCNC(=O)[C@H](CO)n3cc(CCCCCN)nn3)CC2)n1,43.5,0,0,0,0
COc1ccc2ccccc2c1C1CC(=O)N2CN(C3CCCCC3)CSC2=C1C#N (stereo not given),0,0,0,0,0
COC(=O)C1CN(S(=O)(=O)c2ccccc2)CCN1S(=O)(=O)c1ccccc1 (stereo not given),0,0,58,0,0
COC(=O)C1=C(C)N(Cc2cccc(C(F)(F)F)c2)C(=NCc2ccccc2C(F)(F)F)NC1c1ccc(Cl)cc1 (stereo not given),-,-,-,0,-
COc1ccc(N=CC2=C(Nc3ccc(OC)cc3)c3c(C)nn(-c4ccccn4)c3CC2)cc1,93,84,0,-,81
C#CCN1C(=O)C(O)(CC(=O)/C=C/C=C/c2ccccc2)c2ccccc21 (stereo not given),0,0,39,0,0
CCCn1cc(C(CC(=O)O)C(=O)O)c2ccccc21 (stereo not given),0,0,17,0,0
O=C(O)CCn1cc(/C=C2\NC(=S)N(c3ccccc3)C2=O)c(-c2ccc(Br)cc2)n1,0,0,19,0,0
